Values after ≈ are worked out from the molar mass of the structure shown.
Key:
Assay type in all cases: functional
Streptococcus pneumoniae [1] = test: Antibacterial activity against erythromycin-resistant Streptococcus pneumoniae B1 harboring ermB gene after 24 hrs by tube-dilution method; settings: B1, 24 h
In short: (§1)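 MIC determined by the NCCLS-recommended standard broth microdilution method against erythromycin-resistant S. pneumoniae strains (A22072 mef, B1 erm, AB11 erm plus mef) and methicillin-resistant S. aureus ATCC43300.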

Streptococcus pyogenes [2] = test: Antibacterial activity against erythromycin-susceptible Streptococcus pyogenes after 24 hrs […]
Streptococcus pneumoniae [3] = test: Antibacterial activity against erythromycin-resistant Streptococcus pneumoniae AB11 harboring ermB and mefA genes after 24 hrs by tube-dilution method; settings: AB11, 24 h; in short: as §1
Streptococcus pyogenes [4] = test: Potency index, ratio of azithromycin MIC to compound MIC for erythromycin-resistant Streptococcus pyogenes R1
Bacillus subtilis = test: Antibacterial activity against erythromycin-susceptible Bacillus subtilis ATCC 9372 after 24 hrs by tube-dilution method; settings: ATCC 9372, 24 h
In short: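 MIC by standard NCCLS broth microdilution. Reference macrolides clarithromycin and azithromycin run alongside.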

Streptococcus pneumoniae [5] = test: Antibacterial activity against erythromycin-resistant Streptococcus pneumoniae A22072 harboring mefA gene after 24 hrs by […]; settings: A22072, 24 h
Pseudomonas aeruginosa = test: Antibacterial activity against penicillin-susceptible Pseudomonas aeruginosa ATCC 27853 incubated for 24 hrs by […]; settings: ATCC 27853, 24 h
Streptococcus pyogenes [6] = test: Antibacterial activity against erythromycin-resistant Streptococcus pyogenes R1 after 24 hrs by tube-dilution method; settings: R1, 24 h
Staphylococcus aureus [7] = test: Antibacterial activity against methicillin-resistant Staphylococcus aureus ATCC 43300 after 24 hrs by tube-dilution method; settings: ATCC 43300, 24 h; in short: as §1
Staphylococcus aureus [8] = test: Antibacterial activity against erythromycin-susceptible Staphylococcus aureus ATCC 25923 after 24 hrs by […]; settings: ATCC 25923, 24 h
Streptococcus pyogenes [9] = test: Potency index, ratio of clarithromycin MIC to compound MIC for erythromycin-resistant Streptococcus pyogenes R1
Escherichia coli = test: Antibacterial activity against penicillin-susceptible Escherichia coli ATCC 25922 incubated for 24 hrs by […]; settings: ATCC 25922, 24 h
Streptococcus pneumoniae [10] = test: Potency index, ratio of azithromycin MIC to compound MIC for erythromycin-resistant Streptococcus pneumoniae A22072 harboring mefA gene
Staphylococcus aureus [11] = test: Potency index, ratio of clarithromycin MIC to compound MIC for methicillin-resistant Staphylococcus aureus ATCC 43300
Staphylococcus aureus [12] = test: Potency index, ratio of azithromycin MIC to compound MIC for methicillin-resistant Staphylococcus aureus ATCC 43300
Streptococcus pneumoniae [13] = test: Potency index, ratio of clarithromycin MIC to compound MIC for erythromycin-resistant Streptococcus pneumoniae B1 harboring ermB gene
Streptococcus pneumoniae [14] = test: Potency index, ratio of azithromycin MIC to compound MIC for erythromycin-resistant Streptococcus pneumoniae B1 harboring ermB gene
Streptococcus pneumoniae [15] = test: Potency index, ratio of azithromycin MIC to compound MIC for erythromycin-resistant Streptococcus pneumoniae AB11 harboring ermB and mefA gene
Streptococcus pneumoniae [16] = test: Potency index, ratio of clarithromycin MIC to compound MIC for erythromycin-resistant Streptococcus pneumoniae AB11 harboring ermB and mefA gene
Streptococcus pneumoniae [17] = test: Potency index, ratio of clarithromycin MIC to compound MIC for erythromycin-resistant Streptococcus pneumoniae A22072 harboring mefA gene

SMILES	MIC (Streptococcus pneumoniae [1]) [µg/mL]	MIC (Streptococcus pyogenes [2]) [µg/mL]	MIC (Streptococcus pneumoniae [3]) [µg/mL]	Ratio (Streptococcus pyogenes [4])	MIC (Bacillus subtilis) [µg/mL]	MIC (Streptococcus pneumoniae [5]) [µg/mL]	MIC (Pseudomonas aeruginosa) [µg/mL]	MIC (Streptococcus pyogenes [6]) [µg/mL]	MIC (Staphylococcus aureus [7]) [µg/mL]	MIC (Staphylococcus aureus [8]) [µg/mL]	Ratio (Streptococcus pyogenes [9])	MIC (Escherichia coli) [µg/mL]	Ratio (Streptococcus pneumoniae [10])	Ratio (Staphylococcus aureus [11])	Ratio (Staphylococcus aureus [12])	Ratio (Streptococcus pneumoniae [13])	Ratio (Streptococcus pneumoniae [14])	Ratio (Streptococcus pneumoniae [15])	Ratio (Streptococcus pneumoniae [16])	Ratio (Streptococcus pneumoniae [17])
CC[C@H]1OC(=O)[C@H](C)[C@@H](OC(=O)Cc2cccnc2)[C@H](C)[C@@H](O[C@@H]2O[C@H](C)C[C@H](N(C)C)[C@H]2O)[C@](C)(OC)C[C@@H](C)C(=O)[C@H](C)[C@@H](OC(=O)NCCNC(=O)c2ccc(C3CCCCC3)cc2)[C@]1(C)O	64 (≈ 65.2 µM)	0.5 (≈ 0.51 µM)	32 (≈ 32.6 µM)	4	4 (≈ 4.08 µM)	1 (≈ 1.02 µM)	128 (≈ 130 µM)	32 (≈ 32.6 µM)	32 (≈ 32.6 µM)	2 (≈ 2.04 µM)	4	128 (≈ 130 µM)								
CC[C@H]1OC(=O)[C@H](C)[C@@H](OC(=O)Cc2cccnc2)[C@H](C)[C@@H](O[C@@H]2O[C@H](C)C[C@H](N(C)C)[C@H]2O)[C@](C)(OC)C[C@@H](C)C(=O)[C@H](C)[C@@H](OC(=O)NCCNC(=O)c2ccc([N+](=O)[O-])cc2N)[C@]1(C)O	16 (≈ 16.7 µM)	0.03 (≈ 0.0313 µM)	4 (≈ 4.17 µM)		1 (≈ 1.04 µM)	0.25 (≈ 0.261 µM)	64 (≈ 66.7 µM)	128 (≈ 133 µM)	64 (≈ 66.7 µM)	1 (≈ 1.04 µM)		64 (≈ 66.7 µM)	16	4	4	8	8	32	32	8
CC[C@H]1OC(=O)[C@H](C)[C@@H](OC(=O)Cc2cccnc2)[C@H](C)[C@@H](O[C@@H]2O[C@H](C)C[C@H](N(C)C)[C@H]2O)[C@](C)(OC)C[C@@H](C)C(=O)[C@H](C)[C@@H](OC(=O)NCCNC(=O)c2cc([N+](=O)[O-])cc([N+](=O)[O-])c2)[C@]1(C)O	32 (≈ 32.4 µM)	0.015 (≈ 0.0152 µM)	4 (≈ 4.04 µM)		1 (≈ 1.01 µM)	0.5 (≈ 0.506 µM)	64 (≈ 64.7 µM)	128 (≈ 129 µM)	64 (≈ 64.7 µM)	1 (≈ 1.01 µM)		64 (≈ 64.7 µM)	8					32	32	4
CC[C@H]1OC(=O)[C@H](C)[C@@H](OC(=O)Cc2cccnc2)[C@H](C)[C@@H](O[C@@H]2O[C@H](C)C[C@H](N(C)C)[C@H]2O)[C@](C)(OC)C[C@@H](C)C(=O)[C@H](C)[C@@H](OC(=O)NCCNC(=O)C#Cc2cccc3ccccc23)[C@]1(C)O	32 (≈ 32.9 µM)	0.125 (≈ 0.128 µM)	16 (≈ 16.4 µM)	4	2 (≈ 2.06 µM)	1 (≈ 1.03 µM)	> 128	32 (≈ 32.9 µM)	64 (≈ 65.8 µM)	4 (≈ 4.11 µM)	4	> 128								

Reference: ChEMBL document CHEMBL4118255, “Synthesis and antibacterial evaluation of novel 11-O-aralkylcarbamoyl-3-O-descladinosylclarithromycin derivatives” (2018)
